Laboratory results reported in ChEMBL document CHEMBL4706606, “Re-evaluating pretomanid analogues for Chagas disease: Hit-to-lead studies reveal both in vitro and in vivo trypanocidal efficacy” (Eur J Med Chem, 2020).
≈ marks a conversion by molar mass, not a printed value. Calls of active or inactive are those of the source. The calls are words filed in the database; no cut-off is given here.

Experiments:
Trypanosoma cruzi [1] = test: Antitrypanosomal activity against Trypanosoma cruzi Tulahuen strain C2C4 amastigotes infected in rat L6 cells assessed as inhibition of parasite growth incubated for 96 hrs by chlorophenol red-fl-D-galactopyranoside based colorimetric analysis; assay type: functional, organism-based; conditions: for IC50: Tulahuen strain C2C4, L6, 96 h; for IC90: Tulahuen strain C2C4, L6, time 96 hrs
Summary of the method: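 Tulahuen strain TcVI T. cruzi expressing β-galactosidase, grown in L6 rat skeletal myoblast host cells. IC50/IC90 growth inhibition. Each value is the mean of ≥2 independent determinations using fresh sample stock.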

L6 = test: Cytotoxicity against rat L6 cells assessed as reduction in cell viability incubated for 72 hrs by alamar blue assay; assay type: ADME, cell-based; conditions: L6, 72 h
[2] = Selectivity index, ratio of IC50 for cytotoxicity against rat L6 cells to IC50 for antitrypanosomal activity against Trypanosoma cruzi Tulahuen strain C2C4 amastigotes infected in rat L6 cells
[3] = Kinetic solubility of compound in water sonicated for 15 mins by HPLC analysis
[4] = Half life in human liver microsomes incubated for 60 mins
Trypanosoma cruzi [5] = test: Antitrypanosomal activity against Trypanosoma cruzi amastigotes assessed as inhibition of parasite growth at 10 ug/ml relative to control
[6] = Kinetic solubility of compound in 0.1M HCl at pH 1 sonicated for 15 mins by HPLC analysis; assay type: physicochemical; conditions: read-out: Kinetic_solubility
Summary of the method: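 Solid mixed with 0.1 M HCl to a nominal 2 mM, sonicated 15 min, centrifuged 6 min. Supernatant diluted 2-fold and analysed by HPLC. Kinetic solubility from peak area against a DMSO standard solution.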

[7] = Metabolic stability in CD-1 mouse liver microsomes assessed as parent compound remaining incubated for 1 hr; assay type: ADME, Microsome
Summary of the method: (§1)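 Pooled human or CD-1 mouse liver microsomes at 0.4 mg/mL microsomal protein. Percent parent remaining after 1 h incubation.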

[8] = Metabolic stability in human liver microsomes assessed as parent compound remaining incubated for 1 hr; assay type: ADME, Microsome; conditions: read-out: Stabilty; summary of the method: as §1
Trypanosoma cruzi [9] = test: Antitrypanosomal activity against Trypanosoma cruzi Tulahuen strain C2C4 amastigotes infected in […] cells assessed as reduction in parasite growth incubated for 48 hrs by chlorophenol red-fl-D-galactopyranoside based colorimetric analysis; assay type: functional, organism-based; conditions: for IC50: Tulahuen strain C2C4, NIH3T3, 48 h; for IC90: Tulahuen strain C2C4, NIH3T3, time 48 hrs
[10] = Cytotoxicity against rat 3T3 cells assessed as reduction in cell viability incubated for 72 hrs by alamar blue assay; assay type: ADME, cell-based; conditions: NIH3T3, 72 h
Trypanosoma cruzi [11] = test: Antitrypanosomal activity against Trypanosoma cruzi Tulahuen strain C2C4 amastigotes infected in […] cells assessed as reduction in parasite growth incubated for 48 hrs by chlorophenol red-fl-D-galactopyranoside based colorimetric analysis relative to control; assay type: functional
[12] = Inhibition of Trypanosoma cruzi Tulahuen C4 strain CYP51 expressed in Escherichia coli by fluorescence based assay
[13] = Selectivity index, ratio of IC50 for cytotoxicity against rat 3T3 cells to IC50 for antitrypanosomal activity against Trypanosoma cruzi Tulahuen strain C2C4 amastigotes infected in rat 3T3 cells
Trypanosoma cruzi [14] = test: Antitrypanosomal activity against bloodstream trypomastigotes form of Trypanosoma cruzi CL Brener infected in BALB/c mouse assessed as reduction in parasitemia at 100 mg/kg, po qd administered for 5 days starting from day 114 post infection followed by cyclophosphamide induced immunosuppression on days 135, 139 and 143 post infection and measured for 149 days by bioluminescence analysis; assay type: functional, organism-based; conditions: time 5.0 day
Summary of the method: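 Female BALB/c mice, 8 weeks old, ~18 g, 5 per group. Infected i.p. with 10^3 bloodstream trypomastigotes of bioluminescent CL Brener (pTRIX2-RE9h). From day 114 p.i., oral dosing once daily for 5 days: reference drugs at 100 mg/kg in HPMC-SV with 5% DMSO, PEG400 vehicle at 50 mg/kg. Cyclophosphamide 200 mg/kg i.p. on days 135, 139 and 143. Final imaging day 149. Ex vivo organ bioluminescence days 149-151.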

Trypanosoma cruzi [15] = test: Antitrypanosomal activity against Trypanosoma cruzi Y strain amastigotes infected in U2OS cells assessed as inhibition of parasite growth at […] by image-based assay relative to control
Trypanosoma cruzi [16] = test: Antitrypanosomal activity against Trypanosoma cruzi Y strain amastigotes infected in U2OS cells assessed as inhibition of parasite growth at 3.3 ug/ml by image-based assay relative to control

Compound | IC50 (Trypanosoma cruzi [1]) | IC90 (Trypanosoma cruzi [1]) | IC50 (L6) | selectivity ratio [2] | solubility kinetic at 0.25 h [3] | half-life at 1 h [4] | inhibition at 10 µg/mL (Trypanosoma cruzi [5]) | solubility kinetic at 0.25 h [6] | remaining at 1 h [7] | remaining at 1 h [8] | IC50 (Trypanosoma cruzi [9]) | IC90 (Trypanosoma cruzi [9]) | IC50 [10] | %max (Trypanosoma cruzi [11]) | IC50 [12] | selectivity ratio ([13]; 3T3 cells) | Activity (Trypanosoma cruzi [14]) | selectivity ratio [13] | inhibition at […] (Trypanosoma cruzi [15]) | inhibition at 3.3 µg/mL (Trypanosoma cruzi [16])
O=[N+]([O-])c1cn2c(n1)[S+]([O-])CC(OCc1ccc(COc3ccccc3)cc1)C2 (stereo unspecified) | 0.035 µM | 0.089 µM | > 100 µM | > 2860 | 0.44 µg/mL (≈ 1.06 µM) | 2.6 h | 89% | – | – | – | – | – | – | – | – | – | – | – | – | –
O=[N+]([O-])c1cn2c(n1)OC[C@H](OCC#Cc1ccc(-c3ccc(C(F)(F)F)cc3)cn1)C2 | – | – | – | – | 0.68 µg/mL (≈ 1.53 µM) | – | – | 7.6 µg/mL (≈ 17.1 µM) | 76% | 58% | 0.27 µM | 1.7 µM | > 37 µM | 95% | > 10 µM | > 137 | – | – | – | –
CC1CS(=O)(=O)CCN1/N=C/c1ccc([N+](=O)[O-])o1 (stereo unspecified) [NIFURTIMOX] | – | – | – | – | – | – | – | – | – | – | 2.1 µM | 4.6 µM | > 127 µM | 99% | > 10 µM | – | Active | > 60 | – | –
O=[N+]([O-])c1cn2c(n1)OC[C@H](OCC#Cc1ccc(-c3ccc(OC(F)(F)F)cc3)cn1)C2 | – | – | – | – | < 0.1 µg/mL | – | – | 3 µg/mL (≈ 6.52 µM) | 74% | 68% | 0.67 µM | 2.2 µM | > 37 µM | 94% | > 10 µM | > 55 | – | – | – | –
O=[N+]([O-])c1cn2c(n1)OCC(COc1ccc(-c3ccc(F)cc3)cn1)C2 (stereo unspecified) | 0.022 µM | 0.19 µM | > 100 µM | > 4540 | 1.1 µg/mL (≈ 2.97 µM) | – | – | – | – | – | – | – | – | – | – | – | – | – | 29% | –
CC1(COc2ccc(OC(F)(F)F)cc2)CCn2cc([N+](=O)[O-])nc2S1(=O)=O (stereo unspecified) | 0.7 µM | 1.6 µM | > 100 µM | > 143 | 1.1 µg/mL (≈ 2.61 µM) | – | – | – | 76% | 88% | 1.3 µM | 3 µM | > 37 µM | 101% | > 10 µM | > 28 | – | – | – | –
O=[N+]([O-])c1nc2n(n1)C[C@H](O)CO2 | 1.6 µM | 6.3 µM | > 100 µM | > 63 | 8750 µg/mL (≈ 47000 µM) | – | – | – | – | – | – | – | – | – | – | – | – | – | 58% | –
O=[N+]([O-])c1cn2c(n1)OC[C@@H](OCC#Cc1ccc(-c3ccc(C(F)(F)F)cc3)cn1)C2 | 0.23 µM | 0.59 µM | > 100 µM | > 435 | 0.33 µg/mL (≈ 0.743 µM) | – | – | – | – | – | 0.51 µM | 1.7 µM | > 37 µM | 97% | > 10 µM | > 73 | – | – | 48% | –
O=[N+]([O-])c1cn2c(n1)S(=O)(=O)CC(OCc1ccc(COc3ccccc3)cc1)C2 (stereo unspecified) | 0.28 µM | 0.44 µM | > 100 µM | > 357 | 0.13 µg/mL (≈ 0.303 µM) | 1.72 h | 95% | – | – | – | – | – | – | – | – | – | – | – | – | –
CC1(COCc2ccc(OCc3ccccc3)cc2)Cn2cc([N+](=O)[O-])nc2S1(=O)=O (stereo unspecified) | 0.083 µM | 0.24 µM | > 100 µM | > 1200 | < 0.1 µg/mL | 0.417 h | – | – | – | – | – | – | – | – | – | – | – | – | – | 59%
O=[N+]([O-])c1cn2c(n1)OC[C@H](OCc1ccc(-c3ccc(C(F)(F)F)cc3Cl)cn1)C2 | 0.67 µM | 2.9 µM | 50 µM | 75 | 1 µg/mL (≈ 2.2 µM) | – | – | 299 µg/mL (≈ 657 µM) | – | – | – | – | – | – | – | – | – | – | – | –
CSc1ccc(OCc2ncc([N+](=O)[O-])n2C)cc1 | – | – | – | – | – | – | – | – | – | – | – | – | – | – | – | – | Active | – | – | –
O=C(Cn1ccnc1[N+](=O)[O-])NCc1ccccc1 [BENZNIDAZOLE] | – | – | – | – | – | – | – | – | – | – | 12 µM | 37 µM | > 127 µM | 101% | > 10 µM | > 11 | Active | – | – | –
O=[N+]([O-])c1cn2c(n1)OC[C@H](OCc1ccc(-c3ccc(C(F)(F)F)cc3Cl)cc1)C2 | 0.25 µM | 0.71 µM | 29 µM | 116 | < 0.1 µg/mL | – | – | – | 83% | 76% | 0.28 µM | 0.41 µM | > 37 µM | 100% | 7.6 µM | > 132 | – | – | – | –
O=[N+]([O-])c1cn2c(n1)OC[C@@H](OCc1cccc(-c3cccc(OC(F)(F)F)c3)c1)C2 | > 10 µM | > 10 µM | 13 µM | – | – | – | 65% | – | – | – | – | – | – | – | – | – | – | – | – | –
CC1(COc2ccc(-c3ccc(F)cc3)cn2)CCn2cc([N+](=O)[O-])nc2O1 (stereo unspecified) | – | – | – | – | – | – | – | – | – | – | – | – | – | – | – | – | – | – | – | 50%
O=[N+]([O-])c1cn2c(n1)OC[C@H](OCc1ccc(-c3ccc(OC(F)(F)F)cc3Cl)cc1)C2 | 0.24 µM | 1.1 µM | 25 µM | 104 | < 0.1 µg/mL | – | – | – | 76% | 85% | 0.57 µM | 1 µM | > 37 µM | 99% | > 10 µM | > 65 | – | – | – | –
O=[N+]([O-])c1nc2n(n1)C[C@H](OCc1ccc(OCc3ccccc3)cc1)CO2 | 0.047 µM | 0.13 µM | > 100 µM | > 2130 | 0.18 µg/mL (≈ 0.471 µM) | – | 12% | – | – | – | – | – | – | – | – | – | – | – | – | –
